This note sets out measurements from ChEMBL document CHEMBL1144780, “Synthesis and SAR of new pyrrolo[2,1-f][1,2,4]triazines as potent p38 alpha MAP kinase inhibitors” (Bioorg Med Chem Lett, 2008).

The test system of assay [1] is PBMC. As to the kind of experiment: Inhibition of LPS-stimulated TNFalpha production in human PBMCs. In kind it is functional, cell-based. The gist of the method:
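PBMCs from heparinized healthy-volunteer blood isolated by Ficoll-Hypaque and resuspended at 5 × 10⁶/mL in RPMI with 10% FBS. Cells preincubated with compound for 5 min at rt, then stimulated with LPS (200 ng/mL stock) for 6 h at 37 °C. TNF-α in medium measured by ELISA. IC50 derived by linear regression.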

Assay [2] has as its target Mitogen-activated protein kinase 14 (Homo sapiens, UniProt Q16539). As to the kind of experiment: Inhibition of p38alpha.
Assay [3] deals with Mus musculus. Description: Inhibition of LPS-induced TNFalpha production in BALB/c mouse at 10 mg/kg, po relative to control. In kind it is functional. The gist of the method:
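Female BALB/c mice, 6–8 weeks old, n = 8 per group, given 10 mg/kg by oral gavage in PEG 300; vehicle controls received PEG300 alone. LPS (E. coli O111:B4, 50 µg/kg) given ip 30 min after dosing. Blood taken 90 min after LPS and serum TNF-α measured by ELISA. Inhibition relative to vehicle, means SD, ANOVA.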

Mitogen-activated protein kinase 14, sequence (Q16539 whole entry): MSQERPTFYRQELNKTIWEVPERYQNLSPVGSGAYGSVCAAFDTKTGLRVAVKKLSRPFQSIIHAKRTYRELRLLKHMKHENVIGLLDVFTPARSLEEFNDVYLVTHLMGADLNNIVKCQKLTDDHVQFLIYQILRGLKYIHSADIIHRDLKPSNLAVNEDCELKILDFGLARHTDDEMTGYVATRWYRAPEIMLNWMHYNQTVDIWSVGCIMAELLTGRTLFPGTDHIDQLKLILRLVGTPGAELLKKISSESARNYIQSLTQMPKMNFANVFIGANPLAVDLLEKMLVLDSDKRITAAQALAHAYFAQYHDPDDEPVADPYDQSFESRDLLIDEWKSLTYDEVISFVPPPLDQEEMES

For orientation: IC50 means the concentration that gives 50% inhibition. Higher therefore signals weaker potency in that assay. With `Cc1ccc(NC(=O)c2cc(F)cc(N3CCOCC3)c2)cc1Nc1ncnn2cc(C(=O)NCCN(C)C)c(C)c12`, the IC50 in assay [1] came to 0.018 µM; in assay [2] it was 0.01 µM.

As to `CCNC(=O)c1cn2ncnc(Nc3cc(NC(=O)c4ccc(C#N)cc4)ccc3C)c2c1C`, the half-inhibitory concentration (IC50) in assay [1] is 0.046 µM; in assay [2], 0.023 µM.

On to `CCNC(=O)c1cn2ncnc(Nc3cc(NC(=O)c4ccnc(N5CCOCC5)c4)ccc3C)c2c1C`, for which the half-inhibitory concentration (IC50) in assay [1] worked out at 0.287 µM; in assay [2], 0.002 µM.

On to `CCOC(=O)c1cn2ncnc(Nc3cc(NC(=O)c4cc(F)cc(N5CCOCC5)c4)ccc3C)c2c1C`, for which the values for the IC50 in assay [1] and in assay [2] were 0.004 µM and 0.002 µM, respectively.

In assay [1], `COC[C@H](C)NC(=O)c1cn2ncnc(Nc3cc(NC(=O)c4ccc(C#N)cc4)ccc3C)c2c1C` returned an IC50 of 0.065 µM.

For the molecule `Cc1ccc(NC(=O)c2ccncc2)cc1Nc1ncnn2cc(C(=O)N[C@@H](C)c3ccccc3)c(C)c12`, the 50% inhibitory concentration (IC50) in assay [1] amounted to 0.117 µM; in assay [2], 0.014 µM.

In assay [2], `Cc1ccc(NC(=O)c2cc(C(F)(F)F)cc(C(F)(F)F)c2)cc1Nc1ncnn2cc(C(=O)N[C@@H](C)c3ccccc3)c(C)c12` gave an IC50 of over 1 µM.

Turning to `Cc1ccc(NC(=O)c2ccccc2)cc1Nc1ncnn2cc(C(=O)N[C@@H](C)c3ccccc3)c(C)c12`, the IC50 in assay [1] was determined as 0.052 µM; in assay [2], 0.019 µM.

The molecule `Cc1ccc(NC(=O)c2c(Cl)cccc2Cl)cc1Nc1ncnn2cc(C(=O)N[C@@H](C)c3ccccc3)c(C)c12` showed an IC50 in assay [2] of over 1 µM.

On to `Cc1ccc(NC(=O)c2cc(F)cc(N3CCOCC3)c2)cc1Nc1ncnn2cc(C(=O)N(C)C)c(C)c12`, for which the values for the IC50 in assay [1] and in assay [2] were 0.212 µM and 0.063 µM, respectively.

Consider `COC[C@H](C)NC(=O)c1cn2ncnc(Nc3cc(NC(=O)c4cc(F)cc(N5CCOCC5)c4)ccc3C)c2c1C` (stereo in doubt; 39), for which the IC50 stood at 0.007 µM in assay [1] and 0.002 µM in assay [2].

As to `Cc1ccc(NC(=O)c2cc(F)cc(N3CCOCC3)c2)cc1Nc1ncnn2cc(C(=O)NC(C)C)c(C)c12`, the IC50 in assay [1] is 0.006 µM; in assay [2], 0.005 µM.

Take `Cc1ccc(NC(=O)c2cc(F)cc(N3CCOCC3)c2)cc1Nc1ncnn2cc(C(N)=O)c(C)c12`: the half-inhibitory concentration (IC50) in assay [1] was 0.019 µM; in assay [2] it was 0.003 µM.

For the molecule `CCNC(=O)c1cn2ncnc(Nc3cc(NC(=O)c4cccc(-n5cccn5)c4)ccc3C)c2c1C`, inhibition in assay [2] was half-maximal at 0.123 µM (IC50).

As for `Cc1ccc(C(=O)Nc2ccc(C)c(Nc3ncnn4cc(C(=O)N[C@@H](C)c5ccccc5)c(C)c34)c2)cc1`, the values for the IC50 in assay [1] and in assay [2] were 0.313 µM and 0.013 µM, respectively.

One may read the inhibition in vivo as the share of the control response that was lost under treatment. Lower therefore signals little suppression. One may read the Ki as the equilibrium dissociation constant of an inhibitor or competing ligand from its target. In assay [1], `CCNC(=O)c1cn2ncnc(Nc3cc(NC(=O)c4cccc(N5CCOCC5)c4)ccc3C)c2c1C` returned an IC50 of 0.045 µM. Moreover, in assay [3], the inhibition in vivo at 10 mg/kg came out at 84%. Besides, the affinity in assay [2] corresponds to a Ki of 0.00098 µM.

In assay [1], `Cc1ccc(NC(=O)c2ccc(C#N)cc2)cc1Nc1ncnn2cc(C(=O)N[C@@H](C)c3ccccc3)c(C)c12` showed an IC50 of 0.011 µM. Moreover, affinity in assay [2] was put at a Ki of 0.0034 µM.

For `Cc1ccc(NC(=O)c2cc(F)cc(N3CCOCC3)c2)cc1Nc1ncnn2cc(C(=O)O)c(C)c12`, the half-inhibitory concentration (IC50) in assay [1] was over 1 µM; in assay [2] it was 0.001 µM.

Take `CCNC(=O)c1cn2ncnc(Nc3cc(NC(=O)c4cccc(N5CCN(C)CC5)c4)ccc3C)c2c1C`: the half-maximal inhibitory concentration (IC50) in assay [2] amounted to 0.924 µM.

Consider `CNC(=O)c1cn2ncnc(Nc3cc(NC(=O)c4cc(F)cc(N5CCOCC5)c4)ccc3C)c2c1C`, for which the values for the IC50 in assay [1] and in assay [2] were 0.014 µM and 0.004 µM, respectively.

Turning to `Cc1ccc(NC(=O)c2ccnc(N3CCOCC3)c2)cc1Nc1ncnn2cc(C(=O)N[C@@H](C)c3ccccc3)c(C)c12`, in assay [1], the IC50 turned out to be 0.043 µM. Besides, the inhibition in vivo at 10 mg/kg in assay [3] came out at 89%.

With `CCCNC(=O)c1cn2ncnc(Nc3cc(NC(=O)c4cc(F)cc(N5CCOCC5)c4)ccc3C)c2c1C`, the IC50 in assay [1] is 0.004 µM; in assay [2] it was 0.005 µM.

The molecule `COC[C@H](C)NC(=O)c1cn2ncnc(Nc3cc(NC(=O)c4cc(F)cc(N5CCOCC5)c4)ccc3C)c2c1C` (stereo in doubt; 16) returned a half-maximal inhibitory concentration (IC50) in assay [2] of 0.002 µM.

Regarding `Cc1ccc(NC(=O)c2cc(F)cc(N3CCOCC3)c2)cc1Nc1ncnn2ccc(C)c12`, the IC50 in assay [1] turned out to be 0.098 µM; in assay [2] it was 0.027 µM.

`CCNC(=O)c1cn2ncnc(Nc3cc(NC(=O)c4cccc(N5CCCC5=O)c4)ccc3C)c2c1C`: the IC50 came to 0.633 µM in assay [1] and 0.016 µM in assay [2].

As for `CCNC(=O)c1cn2ncnc(Nc3cc(NC(=O)c4cc(F)cc(N5CCOCC5)c4)ccc3C)c2c1C`, the IC50 in assay [1] worked out at 0.002 µM. The inhibitory constant (Ki) in assay [2] worked out at 0.00042 µM.

Take `Cc1cccc(C(=O)Nc2ccc(C)c(Nc3ncnn4cc(C(=O)N[C@@H](C)c5ccccc5)c(C)c34)c2)c1`: the half-maximal inhibitory concentration (IC50) in assay [1] was determined as 0.259 µM; in assay [2] it was 0.094 µM.

With `CCNC(=O)c1cn2ncnc(Nc3cc(NC(=O)c4cccc(-n5ccnc5)c4)ccc3C)c2c1C`, the values for the IC50 in assay [1] and in assay [2] were 0.126 µM and 0.007 µM, respectively.

For `COC[C@H](C)NC(=O)c1cn2ncnc(Nc3cc(NC(=O)c4cccc(N5CCOCC5)c4)ccc3C)c2c1C`, the IC50 in assay [1] is 0.029 µM; in assay [2], 0.012 µM.

As to `Cc1ccc(NC(=O)c2cccc(C(F)(F)F)c2)cc1Nc1ncnn2cc(C(=O)N[C@@H](C)c3ccccc3)c(C)c12`, the IC50 was determined as 0.072 µM in assay [1] and 0.032 µM in assay [2].

In assay [1], `Cc1ccc(NC(=O)c2cccc(N3CCOCC3)c2)cc1Nc1ncnn2cc(C(=O)N[C@@H](C)c3ccccc3)c(C)c12` displayed an IC50 of 0.029 µM. The inhibition in vivo at 10 mg/kg in assay [3] was determined as 87%.

`Cc1ccc(NC(=O)c2cc(F)cc(N3CCOCC3)c2)cc1Nc1ncnn2cc(C(=O)N[C@@H](C)c3ccccc3)c(C)c12` displayed an IC50 in assay [1] of 0.002 µM. In assay [2], this molecule registered a Ki of 0.00054 µM.

`Cc1ccc(NC(=O)c2cc(F)cc(N3CCOCC3)c2)cc1Nc1ncnn2cc(C(=O)N[C@H](C)c3ccccc3)c(C)c12`: the IC50 in assay [1] was found to be 0.048 µM; in assay [2], 0.023 µM.
